{"data": "Measurements collected from several papers", "cell line": "HepG2", "read-out": "cell growth or viability"}
{"Structure (SMILES)": "Nc1c(C(=O)Nc2cccnc2)sc2nc(-c3ccccc3)cc(C(F)(F)F)c12", "time": "72 h", "IC50": "> 100 µM"}
{"Structure (SMILES)": "CC1=C(O)C(=O)C=C2C1=CC=C1[C@@]2(C)CC[C@@]2(C)[C@@H]3C[C@](C)(C(=O)O)CC[C@]3(C)CC[C@]12C", "method": "CCK-8", "time": "24 h", "IC50": "2.53 µM"}
{"Structure (SMILES)": "C#CCn1c(C(=O)/C=C/c2ccc(F)cc2)nc2ccccc21", "method": "LDH", "time": "48 h", "IC50": "1.72 µM"}
{"Structure (SMILES)": "CN[C@@H]1C[C@H]2O[C@@](C)([C@@H]1OC)n1c3ccccc3c3c4c(c5c6ccccc6n2c5c31)C(=O)NC4", "IC50": "0.0383 µM"}
{"Structure (SMILES)": "COc1ccc(-c2cc(C(F)(F)F)c3c(N)c(C(=O)N4CCCC4)sc3n2)cc1", "time": "72 h", "IC50": "> 50 µM"}
{"Structure (SMILES)": "COc1cc(NC(=N)CC(O)c2cc3c(F)cc(F)cc3c3cc(C(F)(F)F)ccc23)ccc1Br (centres unmarked)", "method": "neutral red", "time": "24 h", "IC50": "15.3 µM"}
{"Structure (SMILES)": "CC(C)=CCC[C@](C)(O)[C@H]1CC[C@]2(C)[C@@H]1[C@H](O)C[C@@H]1[C@@]3(C)CC[C@H](O)C(C)(C)[C@@H]3[C@@H](O[C@@H]3O[C@H](CO)[C@@H](O)[C@H](O)[C@H]3O)C[C@]12C", "method": "CCK-8", "time": "24 h", "IC50": "32 µM"}
{"Structure (SMILES)": "N=C(CC(O)c1cc2c(F)cc(F)cc2c2cc(C(F)(F)F)ccc12)Nc1ccccc1I (centres unmarked)", "method": "neutral red", "time": "24 h", "IC50": "160 µM"}
{"Structure (SMILES)": "Nc1c(C(=O)N2CC(F)(F)C2)sc2ncccc12", "time": "72 h", "IC50": "> 100 µM"}
{"Structure (SMILES)": "N=C(CC(O)c1cc2c(F)cc(F)cc2c2cc(C(F)(F)F)ccc12)Nc1ccc(-c2ccc(F)cc2)cc1 (centres unmarked)", "method": "neutral red", "time": "24 h", "IC50": "10.5 µM"}
{"Structure (SMILES)": "Fc1ccc2c(-c3nc(Cc4ccccc4)cs3)nn(Cc3ccc(Cl)cc3Cl)c2c1", "time": "48 h", "IC50": "25.1 µM"}
